Holding throughout (format): functional
For assay [1], the system named is L1210. Nature of the assay: Cytostatic activity against proliferation of L1210/BdU cells (deoxythymidine kinase deficient L1210 cells). The conditions noted are these: Mus musculus, read-out: ID50 (the source's name). The method, boiled down:
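Murine L1210 subline deficient in deoxythymidine kinase (L1210/BdU), selected for growth in 260 μg/mL 5-bromo-dU. Proliferation assay; value is the ID50, the dose that inhibits tumor cell proliferation by 50%.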

The subject of assay [2] is L1210. The experiment in a line: Cytostatic activity against proliferation of L1210/0 cells (murine leukemia L1210 cells). The conditions noted are these: Mus musculus, read-out: ID50 (the source's name). The method, boiled down:
(§1)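 Tumor cell proliferation assay. L1210/0 is the parental murine leukemia line and Raji/0 the parental human lymphoblast line, with a deoxythymidine kinase deficient Raji subline. Value is the ID50, the dose that inhibits cell proliferation by 50%.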

Assay [3] concerns Raji. The experiment in a line: Cytostatic activity against proliferation of Raji/0 cells (human lymphoblast Raji cells). The conditions noted are these: read-out: ID50 (the source's name). The gist of the method:
as §1

In assay [4] the test system is Raji. Nature of the assay: Cytostatic activity against proliferation of Raji/TK cells (deoxythymidine kinase deficient Raji cells). The following applies: Homo sapiens, read-out: ID50 (the source's name). The method, boiled down: as §1
The test system of assay [5] is Human alphaherpesvirus 2. The experiment in a line: Antiviral activity against Herpes Simplex Virus-2(196). The method, boiled down:
(§2)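 Primary rabbit kidney cell cultures infected with virus. Value is the minimum concentration that reduces virus-induced cytopathogenicity by 50%. Cytotoxicity was scored as a microscopically detectable alteration of normal cell morphology.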

Assay [6] deals with Human alphaherpesvirus 2. Nature of the assay: Antiviral activity against Herpes Simplex Virus-2(Lyons). The gist of the method:
as §2

In assay [7] the test system is Vaccinia virus. Nature of the assay: Antiviral activity against vaccinia virus. The following applies: Orthopoxvirus vaccinia. The method, boiled down:
as §2

The test system of assay [8] is Human alphaherpesvirus 1. The experiment in a line: Antiviral activity against Herpes Simplex Virus-1 (KOS). The method, boiled down:
as §2

Assay [9] deals with Human alphaherpesvirus 1. The experiment in a line: Antiviral activity against Herpes Simplex Virus-1 (McIntyre). The method, boiled down:
as §2

The subject of assay [10] is Human alphaherpesvirus 2. Nature of the assay: Antiviral activity against Herpes Simplex Virus-2(G). The method, boiled down: as §2
For assay [11], the system named is Vesicular stomatitis virus. Nature of the assay: Antiviral activity against vesicular stomatitis virus. The method, boiled down:
as §2

The subject of assay [12] is Human alphaherpesvirus 1. The experiment in a line: Antiviral activity against Herpes Simplex Virus-1 (F). The method, boiled down:
as §2

Values after ≈ are worked out from the molar mass of the structure shown.

Turning to `O=c1[nH]cc(I)c(=O)[nH]1`, the IC50 in assay [1] is more than 1000 µg/mL; in assay [2], more than 1000 µg/mL; in assay [3], more than 1000 µg/mL; in [4], 612 µg/mL (≈ 2570 µM).

As to `O=c1[nH]c(=O)n([C@@H]2O[C@H](COP(=O)(O)O)[C@@H](O)[C@H]2O)cc1I`, the IC50 in assay [1] was more than 1000 µg/mL; in assay [2], 703 µg/mL (≈ 1560 µM); in assay [3] it was more than 1000 µg/mL; in assay [4] it was more than 1000 µg/mL.

As to `Oc1ncc(Cl)c(O)n1`, the IC50 in assay [1] was 660 µg/mL (≈ 4500 µM); in [2], 455 µg/mL (≈ 3110 µM); in assay [3], more than 1000 µg/mL; in assay [4], more than 1000 µg/mL.

For `O=c1[nH]c(=O)n([C@@H]2O[C@H](COP(=O)(O)O)[C@@H](O)[C@H]2O)cc1Br`, the IC50 was 376 µg/mL (≈ 933 µM) in assay [1], 385 µg/mL (≈ 955 µM) in [2], 48 µg/mL (≈ 119 µM) in assay [3] and more than 1000 µg/mL in [4].

On to `O=c1[nH]c(=O)n([C@@H]2O[C@H](CO)[C@@H](O)[C@@H]2O)cc1Br`, for which the IC50 in [1] was 335 µg/mL (≈ 1040 µM); in assay [2] it was 210 µg/mL (≈ 650 µM); in assay [3], 32 µg/mL (≈ 99 µM); in [4], 950 µg/mL (≈ 2940 µM).

Consider `O=c1[nH]c(=O)n([C@@H]2O[C@@H]3COP(=O)(O)O[C@H]3[C@H]2O)cc1I`, for which the IC50 in assay [1] worked out at 344 µg/mL (≈ 796 µM); in [2], 315 µg/mL (≈ 729 µM); in assay [3] it was 359 µg/mL (≈ 831 µM); in assay [4] it was 722 µg/mL (≈ 1670 µM).

As for `O=c1[nH]c(=O)n([C@@H]2O[C@@H]3COP(=O)(O)O[C@H]3[C@H]2O)cc1Cl`, the IC50 was more than 1000 µg/mL in assay [1], more than 1000 µg/mL in [2], 278 µg/mL (≈ 816 µM) in [3] and 369 µg/mL (≈ 1080 µM) in assay [4]. Also, the MIC in assay [5], in [6], in assay [7], in assay [8], in assay [9] and in assay [10] was more than 400 µg/mL throughout. Further, the MIC in assay [11] and in assay [12] was more than 400 µg/mL throughout.

Consider `O=c1[nH]c(=O)n([C@@H]2O[C@@H]3COP(=O)(O)O[C@H]3[C@H]2O)cc1Br`, for which the IC50 in [1] came to 294 µg/mL (≈ 764 µM); in assay [2], 315 µg/mL (≈ 818 µM); in assay [3], 210 µg/mL (≈ 545 µM); in assay [4], 241 µg/mL (≈ 626 µM). The MIC is more than 200 µg/mL in assay [5]; 150 µg/mL (≈ 390 µM) in [6]; more than 200 µg/mL in assay [7]; more than 200 µg/mL in assay [8]; 200 µg/mL (≈ 519 µM) in assay [9]; more than 200 µg/mL in [10]. For the same molecule, the MIC in [11] and in assay [12] was more than 200 µg/mL each time.

For the molecule `O=c1[nH]c(=O)n([C@@H]2O[C@@H]3COP(=O)(O)O[C@H]3[C@H]2O)cc1F`, the IC50 in assay [1] was found to be 0.332 µg/mL (≈ 1.02 µM); in [2] it was 0.34 µg/mL (≈ 1.05 µM); in assay [3], 0.416 µg/mL (≈ 1.28 µM); in assay [4], 1.64 µg/mL (≈ 5.06 µM). The MIC in assay [5] was more than 100 µg/mL; in [6] it was more than 100 µg/mL; in assay [7] it was 20 µg/mL (≈ 61.7 µM); in [8] it was more than 100 µg/mL; in assay [9], more than 100 µg/mL; in [10], more than 100 µg/mL. The MIC in [11] was 150 µg/mL (≈ 463 µM); in assay [12] it was more than 100 µg/mL.

Take `O=c1[nH]c(=O)n(C2O[C@H](COP(=O)(O)O)[C@@H](O)[C@@H]2O)cc1F` (stereo partly drawn): the IC50 stood at 0.03 µg/mL (≈ 0.0877 µM) in assay [1], 0.024 µg/mL (≈ 0.0701 µM) in assay [2], 0.029 µg/mL (≈ 0.0848 µM) in [3] and 0.141 µg/mL (≈ 0.412 µM) in assay [4].

As to `O=c1[nH]c(=O)n(C2O[C@H](CO)[C@@H](O)[C@@H]2O)cc1I` (stereo partly drawn), the IC50 in assay [1] is more than 1000 µg/mL; in assay [2] it was more than 1000 µg/mL; in assay [3] it was 639 µg/mL (≈ 1730 µM); in assay [4] it was 738 µg/mL (≈ 1990 µM).

`O=c1[nH]cc(Br)c(=O)[nH]1` [5-BROMOURACIL]: the IC50 in [1], in assay [2], in [3] and in assay [4] was more than 1000 µg/mL each time.

Take `O=c1[nH]c(=O)n([C@@H]2O[C@H](CO)[C@@H](O)[C@H]2O)cc1F` [5-FLUOROURIDINE]: the IC50 in assay [1] came to 0.019 µg/mL (≈ 0.0725 µM); in assay [2] it was 0.013 µg/mL (≈ 0.0496 µM); in [3] it was 0.023 µg/mL (≈ 0.0877 µM); in assay [4], 0.085 µg/mL (≈ 0.324 µM).

With `O=c1[nH]c(=O)n([C@H]2C[C@H](O)[C@@H](CO)O2)cc1/C=C/Br` [BRIVUDINE], the MIC was 100 µg/mL (≈ 300 µM) in assay [5]; 1 µg/mL (≈ 3 µM) in [6]; 2 µg/mL (≈ 6 µM) in assay [7]; 0.02 µg/mL (≈ 0.06 µM) in assay [8]; 0.02 µg/mL (≈ 0.06 µM) in [9]; 1 µg/mL (≈ 3 µM) in assay [10]. Also, the MIC in [11] was more than 400 µg/mL; in [12] it was 0.02 µg/mL (≈ 0.06 µM).

Consider `O=c1[nH]cc(F)c(=O)[nH]1` [FLUOROURACIL], for which the IC50 is 0.286 µg/mL (≈ 2.2 µM) in [1], 0.208 µg/mL (≈ 1.6 µM) in assay [2], 1.35 µg/mL (≈ 10.4 µM) in assay [3] and 3.37 µg/mL (≈ 25.9 µM) in assay [4].

The values are drawn from ChEMBL document CHEMBL1123152, “Synthesis, structure, and antitumor and antiviral activities of a series of 5-halouridine cyclic 3',5'-monophosphates” (1986).
